Source: PubChem
C8 TRAIL sens: sensitizes caspase-8 expressing cells to TRAIL; NB7+C8 cells + TRAIL, ATPlite viability luminescence; inhibition (viability loss, TRAIL sensitization), % at 10 µM; hit rate 1% among 360,000; AID 624354;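 active = compounds causing at least 50% loss of cell viability in the single-dose screen, relative to plate controls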
FLuc inh counter: Photinus pyralis luciferase inhibition counter-screen; P08659; ATPLite firefly luciferase biochemical luminescence, 10 min; inhibition, % at 10 µM; hit rate 1.5% among 200,000; AID 1006;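 active = inhibition above about 50% when tested at 10 µM, limit read from the data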
Target sequence (P08659 whole entry, looked up): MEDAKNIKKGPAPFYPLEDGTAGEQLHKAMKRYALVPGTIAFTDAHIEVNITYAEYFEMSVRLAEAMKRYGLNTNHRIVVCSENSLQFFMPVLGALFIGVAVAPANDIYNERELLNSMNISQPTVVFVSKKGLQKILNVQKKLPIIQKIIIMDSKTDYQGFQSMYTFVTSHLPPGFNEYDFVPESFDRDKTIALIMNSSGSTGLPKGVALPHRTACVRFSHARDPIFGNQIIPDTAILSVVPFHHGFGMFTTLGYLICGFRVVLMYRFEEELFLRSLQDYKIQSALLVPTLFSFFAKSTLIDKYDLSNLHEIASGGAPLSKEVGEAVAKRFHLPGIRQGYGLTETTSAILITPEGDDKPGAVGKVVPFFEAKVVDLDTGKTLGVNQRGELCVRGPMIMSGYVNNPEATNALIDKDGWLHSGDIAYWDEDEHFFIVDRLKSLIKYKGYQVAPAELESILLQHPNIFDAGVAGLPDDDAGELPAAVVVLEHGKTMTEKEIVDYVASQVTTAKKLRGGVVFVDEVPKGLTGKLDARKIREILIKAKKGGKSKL
FLuc stim CS: firefly luciferase counter-screen for stimulation assays | P08659 | ATPlite luciferase biochemical, luminescence, 10 min; 0 = ATP-free wells, 1 = DMSO control | activation factor at 10 µM | 200,000 tested, under 10 active;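 active = luciferase activation factor, scaled between plate controls, of at least 2 with compound at 10 µM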
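Material: luciferase plus luciferin reagent, cell-free. Medium: PBS buffer for ATP. Also added: ATP substrate, dispensed from a 10.24 µM working solution in PBS. Doses: test compounds dosed from 2 mM stocks in 100% DMSO. Incubation: 10 min post-reagent at room temperature. Technique: light output (luminescence). Read-out basis: luminescence gain marking luciferase activators.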
PPC-1+TRAIL kill: PPC-1 cancer cell killing with TRAIL present. PPC-1 cells + TRAIL, ATPLite viability luminescence. cell killing (% activity), % at 4 µM or 5 µM. hit rate 0.41% among 220,000;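 active = cell killing above 50% in the first pass at 4 µM, then a duplicate retest at 5 µM averaging 50% or more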;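 also: plate controls were cells with TRAIL plus DMSO for no effect and medium-only wells lacking cells for full effect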
* = called active by the depositor. An excerpt weighted towards active compounds, which were near 1.6% of everything screened.

Results for Cc1ccc(NC(=O)c2noc3c2CCC3)cc1C ?
C8 TRAIL sens: 27; FLuc inh counter: 49; FLuc stim CS: 0.5; PPC-1+TRAIL kill: 17

Results for COc1cccc(/C=C2\Oc3ccc(O)cc3C2=O)c1O ?
C8 TRAIL sens: 65*

What do the screens show for `O=C1CC(NCC2CCCO2)C(=O)N1c1ccc(F)cc1` (configuration not stated)?
C8 TRAIL sens: 2; FLuc inh counter: -4; FLuc stim CS: 1; PPC-1+TRAIL kill: 6

How did CC1=NN(c2ccccc2)C(=O)/C1=C\c1cc(C)n(-c2cccnc2)c1C do in these assays?
C8 TRAIL sens: -9; PPC-1+TRAIL kill: 1

Results for COc1ccc(C(=O)N/N=C(\C)c2cccc(NC(=O)c3ccc(F)cc3)c2)c(OC)c1 ?
C8 TRAIL sens: 39

How did Cc1ccc(NC(=O)c2ccc(CSc3nnnn3C)cc2)cc1 do in these assays?
C8 TRAIL sens: 58*; FLuc inh counter: 57*; FLuc stim CS: 0.4; PPC-1+TRAIL kill: 39

How did COc1cc(C(=O)Nc2ccc3c(c2)OCCO3)ccc1OC(C)C do in these assays?
C8 TRAIL sens: 16; FLuc inh counter: 41; FLuc stim CS: 0.6; PPC-1+TRAIL kill: 29

Results for CC(C)Nc1ccc(Nc2ccnc3cc4ccccc4cc23)cc1 ?
C8 TRAIL sens: 92*; PPC-1+TRAIL kill: 21

How did C/C(=N\NC(=O)c1cc(-c2ccco2)nc2ccccc12)c1cccnc1 do in these assays?
C8 TRAIL sens: 8; FLuc inh counter: 53*; FLuc stim CS: 0.5; PPC-1+TRAIL kill: 16

How did CN(C)c1ccc(N/C=C/C(=O)c2ccccc2)cc1 do in these assays?
C8 TRAIL sens: 67*; FLuc inh counter: 92*; FLuc stim CS: 0.1; PPC-1+TRAIL kill: 18

How did O=c1[nH]c2ccccc2n2c(C(F)(F)F)nnc12 do in these assays?
C8 TRAIL sens: 1

How did C#Cc1ccccc1OCCCN1CCC(C(O)(c2ccccc2)c2ccccc2)CC1 do in these assays?
C8 TRAIL sens: 93*

Results for COc1ccc2nc(C)cc(N/N=C/c3cccc(OC)c3O)c2c1 ?
C8 TRAIL sens: 51*

How did CCCOc1ccc(CSc2nc3ccccc3[nH]2)cc1 do in these assays?
C8 TRAIL sens: 53*; FLuc inh counter: 64*; FLuc stim CS: 0.4; PPC-1+TRAIL kill: 27

What do the screens show for `CSc1ccc(NC(=O)Nc2cc(C)ccn2)cc1`?
C8 TRAIL sens: 55*; PPC-1+TRAIL kill: 33

Results for COc1ccc2oc(C(=O)Nc3ccc(C)cn3)c(C)c2c1 ?
C8 TRAIL sens: 33

How did CCCCn1c(N)c(N(CCC(C)C)C(=O)C2CCCN(C(=O)c3ccc(Cl)cc3)C2)c(=O)[nH]c1=O (configuration not stated) do in these assays?
C8 TRAIL sens: -4

What do the screens show for `Cc1ccc(C)c(NC(=O)CN(C)C(=O)C2CCN(S(=O)(=O)c3ccc4c(c3)OCCO4)CC2)c1`?
C8 TRAIL sens: 7

Results for CN(C)c1cccc(/C=C(\C#N)c2ccccc2)c1 ?
C8 TRAIL sens: 50*; PPC-1+TRAIL kill: 6

What do the screens show for `C/C(=N\NC(=O)c1cc2ccccc2cc1O)c1ccccn1`?
C8 TRAIL sens: 58*

Results for CCN1CCCC1CNC(=O)c1ccc2c(c1)NC(=O)/C(=C\c1ccc(C)cc1)S2 (configuration not stated) ?
C8 TRAIL sens: 79*

Results for CCOC(=O)c1cc(CC)sc1NC(=O)c1ccc(N2CCOCC2)c([N+](=O)[O-])c1 ?
C8 TRAIL sens: -12; FLuc inh counter: -10; FLuc stim CS: 1.1; PPC-1+TRAIL kill: 6

Results for CCOc1ccc2nc(NC(=O)c3ccco3)sc2c1 ?
C8 TRAIL sens: 60*

What do the screens show for `O=C(c1ccccc1)c1ccc(CN2C(=O)c3ccccc3C2=O)o1`?
C8 TRAIL sens: -19; FLuc inh counter: -11; FLuc stim CS: 1.1; PPC-1+TRAIL kill: -5

What do the screens show for `N#CC(c1ccc(O)cc1)c1ncc(C(F)(F)F)cc1Cl` (configuration not stated)?
C8 TRAIL sens: -4; FLuc inh counter: -4; FLuc stim CS: 1; PPC-1+TRAIL kill: -7

What do the screens show for `O=C(CCl)N(O)c1ccc(C=Cc2ccccc2)cc1`?
C8 TRAIL sens: 51*

How did COc1cc(CN2CCN(C(c3ccccc3)c3ccccc3)CC2)cc(OC)c1OC do in these assays?
C8 TRAIL sens: 12
